Assay results published in ChEMBL document CHEMBL1141286, “Benzochromenones from the marine crinoid Comantheria rotula inhibit hypoxia-inducible factor-1 (HIF-1) in cell-based reporter assays and differentially suppress the growth of certain tumor cell lines” (J Nat Prod, 2007).

Assays:
IGROV-1 = assay: Growth inhibition of human IGROV1 cells; type: functional
SR = assay: Growth inhibition of human SR cells; type: functional
MDA-MB-231 = assay: Growth inhibition of human MDA-MB-231 cells; type: functional
EKVX = assay: Growth inhibition of human EKVX cells; type: functional
SNB-19 = assay: Growth inhibition of human SNB19 cells; type: functional
[1] = Inhibition of HIF1 activation in PC3 cells by TK-luciferase assay; type: cell-based; conditions: Homo sapiens, PC-3
Outline: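 HIF-1 reporter (pHRE-TK-Luc) assays in transfected PC-3 or T47D cells; HIF-1 induced by hypoxia or by the hypoxia mimetic 1,10-phenanthroline (10 μM); compounds at half-log concentrations; luciferase activity measured; IC50 from experiments in triplicate.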

CAKI-1 = assay: Growth inhibition of human CAKI1 cells; type: functional
786-0 = assay: Growth inhibition of human 786-0 cells; type: functional
SK-MEL-2 = assay: Growth inhibition of human SK-MEL2 cells; type: functional
KM12 = assay: Growth inhibition of human KM12 cells; type: functional
M14 = assay: Growth inhibition of human M14 cells; type: functional
PC-3 = assay: Growth inhibition of human PC3 cells; type: functional
HCT-15 = assay: Growth inhibition of human HCT15 cells; type: functional
TK-10 = assay: Growth inhibition of human TK10 cells; type: functional
SK-MEL-5 = assay: Growth inhibition of human SK-MEL5 cells; type: functional
COLO 205 = assay: Growth inhibition of human COLO205 cells; type: functional
SF-268 = assay: Growth inhibition of human SF268 cells; type: functional
UACC-257 = assay: Growth inhibition of human UACC257 cells; type: functional
UO-31 = assay: Growth inhibition of human UO31 cells; type: functional
SK-OV-3 = assay: Growth inhibition of human SK-OV3 cells; type: functional
HT-29 = assay: Growth inhibition of human HT29 cells; type: functional
[2] = read-out: Log LC50 (the source's name) (converted)

For `COc1cc(O)cc2cc3oc(C)cc(=O)c3c(OC)c12` [COMANTHERIN], the GI50 (IGROV-1) was > 100 µM, the CC50 (IGROV-1; [2]) was > 100 µM and the TGI (IGROV-1; read-out: Log TGI (converted)) was > 100 µM. The GI50 (SR) was 97.7 µM, the CC50 (SR; [2]) was > 100 µM and the TGI (SR; read-out: Log TGI (converted)) was > 100 µM. For the same compound, the GI50 (MDA-MB-231) was > 100 µM, the LC50 (MDA-MB-231) was > 100 µM and the TGI (MDA-MB-231; read-out: Log TGI (converted)) was > 100 µM. For the same compound, the GI50 (EKVX) was > 100 µM, the CC50 (EKVX; [2]) was > 100 µM and the TGI (EKVX; read-out: Log TGI (converted)) was > 100 µM. For the same compound, the GI50 (SNB-19) was > 100 µM, the LC50 (SNB-19) was > 100 µM and the TGI (SNB-19; read-out: Log TGI (converted)) was > 100 µM. For the same compound, the IC50 [1] was 10 µM, the GI50 (CAKI-1) was > 100 µM and the LC50 (CAKI-1) was > 100 µM. The TGI (CAKI-1; read-out: Log TGI (converted)) was > 100 µM, the GI50 (786-0) was > 100 µM and the LC50 (786-0) was > 100 µM. The TGI (786-0; read-out: Log TGI (converted)) was > 100 µM, the GI50 (SK-MEL-2) was > 100 µM and the LC50 (SK-MEL-2) was > 100 µM. For the same compound, the TGI (SK-MEL-2; read-out: Log TGI (converted)) was > 100 µM, the GI50 (KM12) was > 100 µM and the CC50 (KM12; [2]) was > 100 µM. The TGI (KM12; read-out: Log TGI (converted)) was > 100 µM, the GI50 (M14) was > 100 µM and the LC50 (50% lethal concentration) (M14) was > 100 µM. For the same compound, the TGI (M14; read-out: Log TGI (converted)) was > 100 µM, the GI50 (PC-3) was 85.1 µM and the LC50 (PC-3) was > 100 µM. For the same compound, the TGI (PC-3; read-out: Log TGI (converted)) was > 100 µM, the GI50 (HCT-15) was > 100 µM and the CC50 (HCT-15; [2]) was > 100 µM. The TGI (HCT-15; read-out: Log TGI (converted)) was > 100 µM, the GI50 (TK-10) was > 100 µM and the LC50 (TK-10) was > 100 µM. For the same compound, the TGI (TK-10; read-out: Log TGI (converted)) was > 100 µM, the GI50 (SK-MEL-5) was > 100 µM and the LC50 (SK-MEL-5) was > 100 µM. The TGI (SK-MEL-5; read-out: Log TGI (converted)) was > 100 µM, the GI50 (COLO 205) was > 100 µM and the CC50 (COLO 205; [2]) was > 100 µM. For the same compound, the TGI (COLO 205; read-out: Log TGI (converted)) was > 100 µM, the GI50 (SF-268) was 85.1 µM and the LC50 (SF-268) was > 100 µM. The TGI (SF-268; read-out: Log TGI (converted)) was > 100 µM, the GI50 (UACC-257) was > 100 µM and the LC50 (UACC-257) was > 100 µM. For the same compound, the TGI (UACC-257; read-out: Log TGI (converted)) was > 100 µM, the GI50 (UO-31) was > 100 µM and the LC50 (UO-31) was > 100 µM. For the same compound, the TGI (UO-31; read-out: Log TGI (converted)) was > 100 µM, the GI50 (SK-OV-3) was > 100 µM and the LC50 (SK-OV-3) was > 100 µM. For the same compound, the TGI (SK-OV-3; read-out: Log TGI (converted)) was > 100 µM, the GI50 (HT-29) was > 100 µM and the CC50 (HT-29; [2]) was > 100 µM. The TGI (HT-29; read-out: Log TGI (converted)) was > 100 µM.
